Results published in ChEMBL document CHEMBL5576140, “Computational Design of Pore-Forming Peptides with Potent Antimicrobial and Anticancer Activities” (J Med Chem, 2024).
Active and inactive are the calls of the source.

Key:
HL-60 [1] = assay: pH-dependent anticancer activity against human HL-60 cells in PBS medium at 10 uM incubated for 1 hr; format: functional, cell-based
Method in brief: (§1)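 Cells cultured in RPMI, DMEM or PBS, each adjusted to pH 8, 7 or 6, plus one unadjusted (~7.6). Peptide at 10 μM for only 1 h, to limit pH drift from CO₂-bicarbonate buffering. Cell viability read. Controls were melittin, ampicillin and PBS. Two independent repetitions; effects analysed by ANOVA.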

Enterococcus faecium = assay: Depolarization of cytoplasmic membrane in Enterococcus faecium ATCC 700221 at MIC measured for 45 mins by DiSC3-(5) dye based assay; format: functional, organism-based
Method in brief: (§2)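 Bacteria loaded with membrane-potential dye DiSC3-(5), then treated with peptide at its MIC for the respective strain; depolarization read as rise in dye fluorescence; polymyxin B and levofloxacin as reference antibiotics.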

[2] = Toxicity against reconstructed human skin model assessed as irritation at 50 uM incubated for 1 hr followed by compound washout measured after 42 hrs by MTT assay; format: tissue-based, Skin of body
Method in brief: (§3)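 Reconstructed human epidermis with stratum corneum, per OECD TG 439 skin irritation guideline. Tissues exposed 1 h to peptide at 50 μM, then 42 h post-treatment incubation. Viability read by MTT. Controls were SDS and melittin.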

MCF7 [3] = assay: Induction of apoptosis in human MCF7 cells in DMEM medium at pH 6 assessed as increase in cleaved capase-3 level at 10 uM; format: functional, cell-based
Method in brief: (§4)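 MCF-7 cells treated with peptides at pH 6; apoptosis detected by immunoblotting for cleaved PARP and cleaved caspase-3.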

HL-60 [4] = assay: pH-dependent anticancer activity against human HL-60 cells in RPMI medium at 10 uM incubated for 1 hr; format: functional, cell-based; method in brief: as §1
Pseudomonas aeruginosa [5] = assay: Induction of outer membrane permeabilization in Pseudomonas aeruginosa PAO1 measured for 20 mins by NPN uptake assay; format: functional, organism-based
Method in brief: (§5)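 Outer-membrane permeabilization of Gram-negative bacteria read as rise in fluorescence of the lipophilic dye NPN, which enters only when outer-membrane integrity is compromised. Peptides applied at their MIC against the respective strain; polymyxin B and levofloxacin as reference antibiotics. Triplicates.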

Acinetobacter baumannii [6] = assay: Induction of outer membrane permeabilization in Acinetobacter baumannii ATCC 19606 measured for 20 mins by NPN uptake assay; format: functional, organism-based
Acinetobacter baumannii [7] = assay: Depolarization of cytoplasmic membrane in Acinetobacter baumannii ATCC 19606 at MIC measured for 45 mins by DiSC3-(5) dye based assay; format: functional, organism-based; method in brief: as §2
MCF7 [8] = assay: pH-dependent anticancer activity against human MCF7 cells in DMEM medium at 10 uM incubated for 1 hr; format: functional, cell-based; method in brief: as §1
SUD4 = assay: Anti-cancer activity against human SU-DHL-4 cells incubated for 24 hrs by WST assay; format: functional, cell-based; settings: SU-DHL-4, 24 h
Escherichia coli [9] = assay: Depolarization of cytoplasmic membrane in Escherichia coli ATCC 11775 at MIC measured for 45 mins by DiSC3-(5) dye based assay; format: functional, organism-based; method in brief: as §2
Staphylococcus aureus = assay: Depolarization of cytoplasmic membrane in Staphylococcus aureus ATCC 12600 at MIC measured for 45 mins by DiSC3-(5) dye based assay; format: functional, organism-based; method in brief: as §2
HL-60 [10] = assay: Anti-cancer activity against human HL-60 cells at 10 uM incubated for 30 mins; format: functional, cell-based
[11] = Stability in simulated pore POPC lipid bilayer membrane; format: physicochemical
Method in brief: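 Coarse-grained MD with the "scaled" Martini force field, peptides in POPC membrane, 51 μs. Counts transmembrane peptides at 51 μs. Water beads within 2 nm vertically of membrane centre and peptide–peptide interaction energy averaged over 48–51 μs. Contacts (salt bridge or stacking) scored below 0.8 nm and called stable if present ≥50% of the time.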

Staphylococcus carnosus = assay: Antimicrobial activity against Staphylococcus carnosus CCM 4838T incubated for 24 hrs by broth microdilution assay; format: functional
T-cell line = assay: Cytotoxicity against human T-lymphocytes assessed as deleterious effect upto 50 uM by flow cytometry; format: toxicity, cell-based
Method in brief: (§6)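 Whole blood from a healthy donor treated with peptides up to 50 μM; effect on B and T lymphocytes, granulocytes and monocytes assessed.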

HCT-116 [12] = assay: pH-dependent anticancer activity against human HCT-116 cells in PBS medium at 10 uM incubated for 1 hr; format: functional, cell-based; method in brief: as §1
K562 [13] = assay: pH-dependent anticancer activity against human K562 cells in DMEM medium at 10 uM incubated for 1 hr; format: functional, cell-based; method in brief: as §1
Escherichia coli [14] = assay: Induction of outer membrane permeabilization in Escherichia coli ATCC 11775 measured for 20 mins by NPN uptake assay; format: functional, organism-based
Acinetobacter baumannii [15] = assay: Anti-infective activity against Acinetobacter baumannii ATCC 19606 infected in neutropenic CD-1 mouse deep thigh infection model assessed as reduction in bacterial load at 1.33 mg/kg, ip measured after 4 days; format: functional, organism-based; settings: time 4.0 day
Method in brief: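 Neutropenic mice infected intramuscularly in right thigh with 10⁶ cells per mL A. baumannii ATCC 19606; single intraperitoneal peptide dose at 10× MIC; bacterial load determined 4 days after treatment (euthanized day 8); n = 6 per group from three inocula; one-way ANOVA with Dunnett's test versus untreated.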

MCF7 [16] = assay: Induction of apoptosis in human MCF7 cells in DMEM medium at pH 6 assessed as increase in cleaved PARP level at 10 uM; format: functional, cell-based; method in brief: as §4
HCT-116 [17] = assay: pH-dependent anticancer activity against human HCT-116 cells in DMEM medium at 10 uM incubated for 1 hr; format: functional, cell-based; method in brief: as §1
Monocyte = assay: Cytotoxicity against human monocytes assessed as deleterious effect upto 50 uM by flow cytometry; format: toxicity, cell-based; method in brief: as §6
Klebsiella pneumoniae [18] = assay: Induction of outer membrane permeabilization in Klebsiella pneumoniae ATCC 13883 measured for 20 mins by NPN uptake assay; format: functional, organism-based; method in brief: as §5
MOLM-13 = assay: Anti-cancer activity against human MOLM-13 cells incubated for 24 hrs by WST assay; format: functional, cell-based; settings: MOLM-13, 24 h
HL-60 [19] = assay: pH-dependent anticancer activity against human HL-60 cells in DMEM medium at 10 uM incubated for 1 hr; format: functional, cell-based; method in brief: as §1
Pseudomonas aeruginosa [20] = assay: Depolarization of cytoplasmic membrane in Pseudomonas aeruginosa PAO1 at MIC measured for 45 mins by DiSC3-(5) dye based assay; format: functional, organism-based; method in brief: as §2
MCF7 [21] = assay: pH-dependent anticancer activity against human MCF7 cells in PBS medium at 10 uM incubated for 1 hr; format: functional, cell-based; method in brief: as §1
[22] = Anti-cancer activity against human MEC-1 cells incubated for 24 hrs by WST assay; format: functional, cell-based; settings: MEC1, 24 h
[23] = Toxicity in neutropenic CD-1 mouse deep thigh infection model infected with Acinetobacter baumannii ATCC 19606 assessed as body weight change at 1.33 mg/kg, ip measured after 4 days; format: organism-based; settings: in vivo, 96 h, time 4 day
Method in brief: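 Neutropenic mice infected intramuscularly in the right thigh with 10⁶ cells per mL of A. baumannii ATCC 19606. […] Body weight monitored for toxicity. Euthanasia 4 days post-infection (day 8). n = 6 per group, from three inocula.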

Klebsiella pneumoniae [24] = assay: Depolarization of cytoplasmic membrane in Klebsiella pneumoniae ATCC 13883 at MIC measured for 45 mins by DiSC3-(5) dye based assay; format: functional, organism-based; method in brief: as §2
HCT-116 [25] = assay: pH-dependent anticancer activity against human HCT-116 cells in RPMI medium at 10 uM incubated for 1 hr; format: functional, cell-based; method in brief: as §1
K562 [26] = assay: pH-dependent anticancer activity against human K562 cells in RPMI medium at 10 uM incubated for 1 hr; format: functional, cell-based; method in brief: as §1
MCF7 [27] = assay: pH-dependent anticancer activity against human MCF7 cells in RPMI medium at 10 uM incubated for 1 hr; format: functional, cell-based; method in brief: as §1
[28] = Anti-cancer activity against human NHDF cells incubated for 72 hrs by Cell Titer Glo assay; format: toxicity, cell-based
B cell = assay: Cytotoxicity against human B-lymphocytes assessed as deleterious effect upto 50 uM by flow cytometry; format: toxicity, cell-based; method in brief: as §6
[29] = Cytotoxicity against human granulocytes assessed as deleterious effect upto 50 uM by flow cytometry; format: toxicity, cell-based; settings: granulocyte; method in brief: as §6
[30] = Toxicity against reconstructed human skin model assessed as tissue viability at 50 uM incubated for 1 hr followed by compound washout measured after 42 hrs by MTT assay; format: tissue-based, Skin of body; settings: read-out: Activity; method in brief: as §3
K562 [31] = assay: pH-dependent anticancer activity against human K562 cells in PBS medium at 10 uM incubated for 1 hr; format: functional, cell-based; method in brief: as §1

H-HHHHLKKILKKLFQFINQLDNQLQDIHHHH-OH
1000 nM: IC50 (SUD4) | IC50 (MOLM-13) | IC50 [22]
100%: viability at 1 h, 50 µM [30]
Non-Toxic: Activity [2] | Activity (T-cell line) | Activity (Monocyte) | Activity [23] | Activity (B cell) | Activity [29]
Stable: Stability [11]
inactive: Activity (Acinetobacter baumannii [6]) | Activity (Acinetobacter baumannii [15])
> 200000 nM: IC50 at 72 h [28]
> 50 µM: MIC (Staphylococcus carnosus)
active: Activity (HL-60 [1]) | Activity (Enterococcus faecium) | Activity (MCF7 [3]) | Activity (HL-60 [4]) | Activity (Pseudomonas aeruginosa [5]) | Activity (Acinetobacter baumannii [7]) | Activity (MCF7 [8]) | Activity (Escherichia coli [9]) | Activity (Staphylococcus aureus) | Activity (HL-60 [10]) | Activity (HCT-116 [12]) | Activity (K562 [13]) | Activity (Escherichia coli [14]) | Activity (MCF7 [16]) | Activity (HCT-116 [17]) | Activity (Klebsiella pneumoniae [18]) | Activity (HL-60 [19]) | Activity (Pseudomonas aeruginosa [20]) | Activity (MCF7 [21]) | Activity (Klebsiella pneumoniae [24]) | Activity (HCT-116 [25]) | Activity (K562 [26]) | Activity (MCF7 [27]) | Activity (K562 [31])
